Reference: ChEMBL document CHEMBL1128500, “Diamine and triamine analogs and derivatives as inhibitors of deoxyhypusine synthase: synthesis and biological activity” (J Med Chem, 1995)

How the values were obtained:
[1] = target: T1, Deoxyhypusine synthase (Homo sapiens) (UniProt P49366); assay: Effect on protein synthesis in CHO cells at concentration 3 uM.; conditions: Cricetulus griseus
T1 sequence (whole entry): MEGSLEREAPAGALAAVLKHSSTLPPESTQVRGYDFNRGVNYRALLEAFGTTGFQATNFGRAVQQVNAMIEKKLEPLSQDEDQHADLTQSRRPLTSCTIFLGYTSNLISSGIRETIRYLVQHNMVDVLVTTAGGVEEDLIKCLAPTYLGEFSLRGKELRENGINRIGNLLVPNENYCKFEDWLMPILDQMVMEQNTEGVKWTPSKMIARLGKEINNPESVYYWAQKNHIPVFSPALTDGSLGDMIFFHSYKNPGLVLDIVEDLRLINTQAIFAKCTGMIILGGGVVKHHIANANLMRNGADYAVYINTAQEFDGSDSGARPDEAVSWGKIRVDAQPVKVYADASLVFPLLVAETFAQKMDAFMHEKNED

[2] = target: T2, Deoxyhypusine synthase (Rattus norvegicus, UniProt Q6AY53); assay: In vitro IC50 value by measuring the inhibition of deoxyhypusine synthase.
T2 sequence (Q6AY53 whole entry): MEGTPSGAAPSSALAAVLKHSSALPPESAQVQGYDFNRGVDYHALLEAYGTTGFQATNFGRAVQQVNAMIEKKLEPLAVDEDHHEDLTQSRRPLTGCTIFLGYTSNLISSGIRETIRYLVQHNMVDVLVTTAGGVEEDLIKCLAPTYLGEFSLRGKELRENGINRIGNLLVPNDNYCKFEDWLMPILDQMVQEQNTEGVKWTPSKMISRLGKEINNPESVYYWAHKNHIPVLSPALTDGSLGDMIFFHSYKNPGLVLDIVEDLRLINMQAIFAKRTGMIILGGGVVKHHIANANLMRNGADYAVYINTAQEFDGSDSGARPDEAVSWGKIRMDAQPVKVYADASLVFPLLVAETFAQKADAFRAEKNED

[3] = target: T1, Deoxyhypusine synthase (Homo sapiens); assay: Effect on Hypusine formation in CHO cells at concentration 3 uM.; assay type: functional, cell-based; conditions: Cricetulus griseus
[4] = target: T1, Deoxyhypusine synthase (Homo sapiens); assay: Effect on protein synthesis in CHO cells at concentration 10 uM.; conditions: Cricetulus griseus
[5] = test system: CHO; assay: Effect on spermidine uptake in CHO cells at concentration 10 uM.; assay type: functional
Method in brief: (§1)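 Spermidine uptake in CHO cells: total cellular radioactivity after 18 h growth with 5 μCi/mL [3H]spermidine in presence of compound, reported as percentage of untreated-cell value.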

[6] = target: T1, Deoxyhypusine synthase (Homo sapiens); assay: Effect on Hypusine formation in CHO cells at concentration 10 uM.; assay type: functional, cell-based; conditions: Cricetulus griseus
[7] = test system: CHO; assay: Effect on hypusine synthesis in CHO cells at concentration 10 uM.; assay type: functional, Cricetulus griseus
[8] = test system: CHO; assay: Effect on spermidine uptake in CHO cells at concentration 3 uM.; assay type: functional, Cricetulus griseus
Method in brief: as §1

[9] = test system: CHO; assay: Growth inhibition was measured against CHO cell line; - indicates >100 uM; assay type: functional, cell-based; conditions: Cricetulus griseus
Method in brief: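 CHO cells grown with compound for 72 h; cellular protein measured by bicinchoninic acid method as crude growth estimate (control protein rose ~16-fold over 72 h). Symbol gives compound range halving protein versus control: ++++ <0.5, +++ 0.5-1, ++ >1-10, + >10-100, - >100 μM.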

| SMILES | Control [1] | IC50 [2] | Control [3] | Control [4] | Control [5] | Control [6] | also measured |
| --- | --- | --- | --- | --- | --- | --- | --- |
| N=C(N)NCCCSCCCNC(=N)N | 100% | 21 µM | 100% | 60% | 81% | 74% |  |
| N=C(N)NCCCCCCCCNCCCCCCCCNC(=N)N [IMINOCTADIENE] | 100% | 3.5 µM | 100% | 84% | 95% | 100% |  |
| N=C(N)NCCCOCCCN |  | 0.7 µM |  |  |  |  |  |
| NCCCCCCNCCCCCCN=C(N)N | 45% |  | 61% | 35% | 80% | 48% |  |
| NCCCCCNCCCCCN=C(N)N | 80% | 100 µM |  | 65% | 74% | 92% |  |
| N=C(N)NCCCCSCCCNC(=N)N |  | 48 µM |  |  |  |  |  |
| N=C(N)SCCCCCCCSC(=N)N |  | > 1000 µM |  |  |  |  |  |
| NCCCCCCNCCCCCCN |  | > 1000 µM |  |  |  |  |  |
| N=C(N)SCCCCCCCCSC(=N)N |  | > 1000 µM |  |  |  |  |  |
| N=C(N)NCCCOCCCNC(=N)N | 100% | 8 µM | 100% |  | 100% | 100% | Control [7]: 100% |
| N#CCCNCCCCCCCNC(=N)N |  | 96 µM |  |  |  |  |  |
| N=C(N)NCCCCCCCCNC(=N)N |  | 16.1 µM |  |  |  |  |  |
| NCCCNCCCN [NORSPERMIDINE] |  | 41 µM |  |  |  |  |  |
| N=C(N)NCCCNCCCN |  | 1.2 µM |  |  |  |  |  |
| NCCCOCCCN | 100% | 13 µM | 100% | 85% | 100% | 100% |  |
| NCCCOCCCN=C(N)N | 98% |  | 76% | 92% | 95% | 20% |  |
| NCCCNOCCCN |  | 385 µM |  |  |  |  |  |
| N=C(N)SCCCCCSC(=N)N |  | > 1000 µM |  |  |  |  |  |
| NCCCNCCCN=C(N)N | 77% |  | 50% | 75% | 34% | 23% | Control [8]: 76% |

| SMILES | Control [1] | IC50 [2] | Control [3] | Control [4] | Control [5] | Control [6] | also measured |
| --- | --- | --- | --- | --- | --- | --- | --- |
| NCCCCNCCCCN=C(N)N | 88% | 0.16 µM | 7% | 93% | 28% | 3% | Control [8]: 64% |
| N=C(N)CCCCCCCCC(=N)N |  | > 1000 µM |  |  |  |  |  |
| N=C(N)CCCCCCCC(=N)N |  | 120 µM |  |  |  |  |  |
| N=C(N)CCCCCCCCCC(=N)N |  | > 1000 µM |  |  |  |  |  |
| NCCCCCCCNCCCCCCCN |  | 63 µM |  |  |  |  |  |
| NCCCSCCCN=C(N)N | 40% | 1.9 µM | 50% | 25% | 100% | 24% |  |
| NCCCCCCCCNCCCCCCCCN |  | 116 µM |  |  |  |  |  |
| N=C(N)NCCCCCCN |  | 132 µM |  |  |  |  |  |
| CCNCCCCCCCN=C(N)N | 34% |  | 76% | 28% | 95% | 36% |  |
| N=C(N)NCCCCCCCNCCCCCCCNC(=N)N | 88% | 0.08 µM | 90% | 67% | 95% | 74% |  |
| [H]/N=C(/N)NCCCCCNC(=N)N |  | 6.8 µM |  |  |  |  |  |
| N=C(N)NCCCCCCCNCCCCCCCN |  | 0.3 µM |  |  |  |  |  |
| N=C(N)CCCCCCC(=N)N |  | > 1000 µM |  |  |  |  |  |
| NCCCCCCCNCCCCCCCN=C(N)N | 24% |  | 34% | 20% | 65% | 22% |  |
| NCCCCCCCCNCCCCCCCCN=C(N)N | 20% |  | 36% | 22% | 80% | 27% |  |
| CCNCCCCCCCNC(=N)N |  | 9 µM |  |  |  |  |  |
| N=C(N)NCCCCCCNC(=N)N |  | 112 µM |  |  |  |  |  |
| N=C(N)SCCCCCCSC(=N)N |  | 780 µM |  |  |  |  |  |
| N=C(N)NCCCCN [AGMATINE] |  | 156 µM |  |  |  |  |  |

| SMILES | Control [1] | IC50 [2] | Control [3] | Control [4] | Control [5] | Control [6] | also measured |
| --- | --- | --- | --- | --- | --- | --- | --- |
| NC(N)=NCCCCN=C(N)N [ARCAINE] |  | 179 µM |  |  |  |  |  |
| N=C(N)NCCCCCCNCCCCCCNC(=N)N | 93% | 40 µM | 96% | 87% | 95% | 100% |  |
| N=C(N)SCCCCSC(=N)N |  | > 1000 µM |  |  |  |  |  |
| N=C(N)NCCCCCCCCN |  | 0.55 µM |  |  |  |  |  |
| N=C(N)CCCCCC(=N)N |  | > 1000 µM |  |  |  |  |  |
| N=C(N)NCCCCNCCCCNC(=N)N | 100% | 3.2 µM | 100% | 100% | 85% | 100% |  |
| N=C(N)CCCCCCCCCCC(=N)N |  | > 1000 µM |  |  |  |  |  |
| NCCCCSCCCN |  | 235 µM |  |  |  |  |  |
| NCCCCCN=C(N)N |  | 29 µM |  |  |  |  |  |
| NCCCCNCCCCN |  | 556 µM |  |  |  |  | Growth inhibition [9]: Not toxic |
| NCCCCCNCCCCCN |  | > 1000 µM |  |  |  |  |  |
| N=C(N)NCCCNCCCNC(=N)N | 80% | 182 µM | 98% |  | 95% | 100% | Growth inhibition [9]: Not toxic |
| N=C(N)NCCCCCCCCNCCCCCCCCN |  | 13 µM |  |  |  |  |  |
| N=C(N)NCCCCCCCN | 62% | 0.03 µM | 0% | 50% |  |  | Control [8]: 100% |
| N=C(N)NCCCCCNCCCCCNC(=N)N | 100% | 38 µM | 100% | 100% | 95% | 100% |  |
| N=C(N)NCCCCCCCNC(=N)N |  | 3.4 µM |  |  |  |  |  |
| NCCCSCCCN | 86% | 83 µM | 100% | 81% | 100% | 93% |  |
| CCNCCCCCCCN |  | 275 µM |  |  |  |  | Growth inhibition [9]: Not toxic |
| N=C(N)NCCCCCCNCCCCCCN |  | 74 µM |  |  |  |  |  |
